Results as given in ChEMBL document CHEMBL4665773, “Structure activity relationship exploration of 5-hydroxy-2-(3-phenylpropyl)chromones as a unique 5-HT receptor antagonist scaffold” (Bioorg Med Chem Lett, 2020).

Experiments:
[1] = biological target: 5-hydroxytryptamine receptor 2A (Homo sapiens) (UniProt P28223); assay: Antagonist activity at 5HT2A receptor (unknown origin) at 10 uM by radioligand binding assay relative to control
[2] = biological target: T1, 5-hydroxytryptamine receptor 2B (Homo sapiens, UniProt P41595); assay: Antagonist activity at 5HT2B receptor (unknown origin) by radioligand binding assay
T1 sequence (P41595 whole entry): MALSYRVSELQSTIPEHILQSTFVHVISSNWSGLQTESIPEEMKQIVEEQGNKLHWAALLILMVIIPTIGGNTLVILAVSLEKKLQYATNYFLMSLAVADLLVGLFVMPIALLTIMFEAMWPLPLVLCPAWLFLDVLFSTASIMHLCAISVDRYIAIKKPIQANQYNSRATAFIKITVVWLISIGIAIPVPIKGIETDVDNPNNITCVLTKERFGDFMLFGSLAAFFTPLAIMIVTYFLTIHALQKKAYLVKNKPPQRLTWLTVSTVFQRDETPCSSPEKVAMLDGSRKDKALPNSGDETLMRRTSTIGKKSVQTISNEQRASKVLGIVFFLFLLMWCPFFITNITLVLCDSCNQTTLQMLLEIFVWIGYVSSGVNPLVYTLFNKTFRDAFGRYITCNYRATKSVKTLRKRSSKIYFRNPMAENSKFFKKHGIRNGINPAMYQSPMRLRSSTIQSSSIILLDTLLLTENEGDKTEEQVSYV

[3] = biological target: T2, 5-hydroxytryptamine receptor 2C (Homo sapiens) (UniProt P28335); assay: Antagonist activity at 5HT2C receptor (unknown origin) 10 uM by radioligand binding assay relative to control
T2 sequence (whole entry): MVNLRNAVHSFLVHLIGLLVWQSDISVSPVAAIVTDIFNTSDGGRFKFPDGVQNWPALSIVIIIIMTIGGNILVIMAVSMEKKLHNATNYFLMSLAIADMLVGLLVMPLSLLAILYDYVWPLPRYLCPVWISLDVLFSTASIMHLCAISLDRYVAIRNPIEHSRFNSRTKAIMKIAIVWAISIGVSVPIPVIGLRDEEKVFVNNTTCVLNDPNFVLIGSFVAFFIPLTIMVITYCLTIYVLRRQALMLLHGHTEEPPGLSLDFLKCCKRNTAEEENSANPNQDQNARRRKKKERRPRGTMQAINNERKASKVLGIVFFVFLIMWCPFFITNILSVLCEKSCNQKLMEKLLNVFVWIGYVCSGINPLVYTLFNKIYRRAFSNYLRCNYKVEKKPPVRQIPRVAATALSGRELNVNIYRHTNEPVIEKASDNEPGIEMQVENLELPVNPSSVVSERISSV

[4] = biological target: T1, 5-hydroxytryptamine receptor 2B; assay: Antagonist activity at 5HT2B receptor (unknown origin) at 10 uM by radioligand binding assay relative to control
[5] = biological target: T3, 5-hydroxytryptamine receptor 2C (Homo sapiens, UniProt P28335); assay: Antagonist activity at 5HT2C receptor (unknown origin) by radioligand binding assay
T3 sequence (P28335 whole entry): T2 sequence (whole entry)

[6] = biological target: T1, 5-hydroxytryptamine receptor 2B; assay: Antagonist activity at 5-HT2B receptor (unknown origin) assessed as inhibition of 5HT-indued response by calcium mobilization assay; assay type: functional
How it was run: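 Antagonist mode of the 5-HT2B calcium mobilization assay: 5-HT at 1.6 nM was challenged with various concentrations of test compound. Inhibition is expressed as pIC50.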

[7] = biological target: T1, 5-hydroxytryptamine receptor 2B; assay: Agonist activity at 5-HT2B receptor (unknown origin) assessed as maximal response at 10 uM by calcium mobilization assay relative to 3 nM 5-HT; assay type: functional
How it was run: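 Calcium mobilization read-out of agonism at 5-HT2B, with 5-HT as the reference agonist. Potency is expressed as pEC50. Maximal response to test compound at 10 μM is expressed relative to the maximal response to 5-HT at 3.0 nM.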

[8] = biological target: T1, 5-hydroxytryptamine receptor 2B; assay: Agonist activity at 5-HT2B receptor (unknown origin) by calcium mobilization assay; assay type: functional

Sequence of 5-hydroxytryptamine receptor 2A (Homo sapiens) (P28223 whole entry): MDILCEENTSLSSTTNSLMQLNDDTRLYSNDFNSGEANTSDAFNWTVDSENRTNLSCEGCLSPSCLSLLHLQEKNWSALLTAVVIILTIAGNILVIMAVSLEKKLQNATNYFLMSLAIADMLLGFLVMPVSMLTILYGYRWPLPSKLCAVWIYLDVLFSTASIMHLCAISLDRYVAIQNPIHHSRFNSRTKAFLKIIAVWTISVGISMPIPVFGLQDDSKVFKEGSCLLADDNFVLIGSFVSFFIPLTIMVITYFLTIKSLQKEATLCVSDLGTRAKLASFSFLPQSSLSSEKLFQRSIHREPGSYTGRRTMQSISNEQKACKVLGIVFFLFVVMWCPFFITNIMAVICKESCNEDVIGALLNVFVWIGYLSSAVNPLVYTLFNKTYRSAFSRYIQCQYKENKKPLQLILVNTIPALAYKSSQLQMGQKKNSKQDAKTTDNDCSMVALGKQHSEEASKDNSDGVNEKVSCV

inhibition [1] [%]	Ki [2] [nM]	inhibition ([3]; filed as antagonist) [%]	inhibition ([4]; filed as antagonist) [%]	inhibition [3] [%]	inhibition [4] [%]	Ki [5] [µM]	IC50 [6] [µM]	Rmax [7] [%]	EC50 [8] [nM]	SMILES
8.4	2510	44.4	52.7	–	–	–	–	–	–	O=c1cc(CCCc2cccc(F)c2)oc2cccc(O)c12
13.9	2000	44.8	61.7	–	–	–	–	–	–	O=c1cc(CCCc2cccc(Cl)c2)oc2cccc(O)c12
9.8	–	67.4	69.3	–	–	–	–	–	–	COc1cccc(CCCc2cc(=O)c3c(O)cccc3o2)c1
-5	–	–	–	32.6	35.3	–	–	–	–	O=c1cc(CCCc2ccc(OC(F)(F)F)cc2)oc2cccc(O)c12
9.3	2510	–	50.4	35.8	–	–	–	–	–	O=c1cc(CCCc2ccc(Cl)cc2)oc2cccc(O)c12
14.2	–	–	49.2	33.9	–	–	–	–	–	O=c1cc(CCCc2ccc(F)cc2)oc2cccc(O)c12
17.2	1580	51.2	50	–	–	3.16	–	–	–	Cc1ccc(CCCc2cc(=O)c3c(O)cccc3o2)cc1
14.4	2000	59.4	57.7	–	–	3.16	–	–	–	Cc1cccc(CCCc2cc(=O)c3c(O)cccc3o2)c1
19.5	2510	–	50	36	–	–	–	–	–	O=c1cc(CCCc2ccc(C(F)(F)F)cc2)oc2cccc(O)c12
7.2	79.4	–	91.1	15.5	–	–	6.31	12	501	N#Cc1cccc(CCCc2cc(=O)c3c(O)cccc3o2)c1
-1.6	–	87.9	75.3	–	–	–	–	–	–	COc1ccc(CCCc2cc(=O)c3c(O)cccc3o2)cc1
8.7	1000	43.5	65.8	–	–	–	–	–	–	O=c1cc(CCCc2cccc(C(F)(F)F)c2)oc2cccc(O)c12
